Screening data (PubChem BioAssay)
This is a sample that favours compounds with a hit; in the whole collection about 2.7% have one here.
DENV2 CPE rescue: inhibitors of DENV2 cytopathic effect. actives 1.7% (n = 350,000). CPE inhibition, % at 9.99 µM. DENV2-infected cells, cytopathic effect rescue, plate reader; in the data active means CPE inhibition above about 20%, passing the limit was not always enough; tested in BHK-21 cells;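 further: 0% = median of neutral control wells and 100% = median of positive control wells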
SIRT5 inh: inhibitors of human sirtuin-5 desuccinylase | Q9NXA8 | Purified SirT5, succinyl-peptide AMC, trypsin-coupled fluorescence | inhibition, % at 15 µM | actives 1.1% (n = 330,000); in the data active means inhibition above about 15%
S100A4 MyoIIA: inhibitors of human S100A4 binding to myosin IIA peptide; P26447; S100A4/TAMRA-MyoIIA peptide fluorescence polarization; inhibition, % at 10.7 µM; actives 0.14% (n = 360,000);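 active means mean inhibition of at least 70% across replicates, with every replicate also reaching that level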
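Material: S100A4 monomer protein / Buffer or medium: 50 mM HEPES pH 7.2, 10 mM CaCl2, 100 mM KCl / Times: 5 min incubation before reading / Benchmarks: neutral control DMSO, positive control TFP / Reagent: labelled myosin peptide probe, 5 nM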
CaV13 ICDI inh: Primary screen for inhibitors of IQ motif and Ca2+-dependent inactivation inhibitor domain binding in CACNA1D, Förster resonance energy transfer in living cells, …; HEK cells, CFP/YFP FRET ICDI-IQ, plate reader, 10 min; percent FRET-ratio fall versus neutral wells; inhibition, % at 12.3 µM; actives 0.098% (n = 340,000);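 active means mean replicate inhibition of at least 30% and at least 1% of replicates passing that level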;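 further: 0% = median of the neutral control wells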
MLL AF4-AF9 inh: MLL-AF4/AF9 protein interaction inhibition; AlphaScreen, biotin-AF4 peptide binding to FLAG-AF9; P42568; inhibition, % at 10 µM; AID 651704; actives 0.47% (n = 350,000);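 active means every replicate reaching a set inhibition limit, whatever the replicate mean, cut at about 25% in these data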;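 further: 0% = plate neutral control median and 100% = total signal loss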
Target sequence (P42568 whole entry, looked up): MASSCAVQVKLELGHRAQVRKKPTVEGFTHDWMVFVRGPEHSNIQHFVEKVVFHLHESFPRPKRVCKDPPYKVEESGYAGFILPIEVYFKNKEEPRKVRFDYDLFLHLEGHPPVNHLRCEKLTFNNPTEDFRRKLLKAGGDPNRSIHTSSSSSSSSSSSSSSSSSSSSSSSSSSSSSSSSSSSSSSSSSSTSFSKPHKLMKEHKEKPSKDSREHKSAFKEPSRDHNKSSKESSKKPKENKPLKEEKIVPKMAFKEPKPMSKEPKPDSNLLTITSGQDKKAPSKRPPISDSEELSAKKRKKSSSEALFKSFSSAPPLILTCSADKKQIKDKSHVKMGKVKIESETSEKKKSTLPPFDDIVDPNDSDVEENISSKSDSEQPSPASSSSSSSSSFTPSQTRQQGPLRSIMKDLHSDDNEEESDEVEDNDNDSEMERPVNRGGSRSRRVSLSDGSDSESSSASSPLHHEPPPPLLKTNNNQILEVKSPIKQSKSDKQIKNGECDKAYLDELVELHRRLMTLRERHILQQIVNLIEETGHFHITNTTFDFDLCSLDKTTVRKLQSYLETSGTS
* hit, by the source's call.

Screening N#C[C@H]1[C@@H](c2ccccc2C2=CCCC2)[C@@H](CO)N1C(=O)C1CCCC1 returned DENV2 CPE rescue -10, SIRT5 inh -4, S100A4 MyoIIA 29 and MLL AF4-AF9 inh -1.
O=S(=O)(c1cccs1)N1CCCCN2[C@H](CO)[C@H](c3ccc(-c4ccccc4)cc3)[C@@H]2C1 was read as DENV2 CPE rescue 23*, SIRT5 inh 5, S100A4 MyoIIA -2 and MLL AF4-AF9 inh -6.
Screening CC1CCN(C(=O)COC(=O)CNC(=O)c2ccccc2F)CC1 returned DENV2 CPE rescue 69*, SIRT5 inh -3, S100A4 MyoIIA 1, CaV13 ICDI inh -2 and MLL AF4-AF9 inh -2.
For Cc1cc(C)c2c(N)c(C(=O)c3ccc(Br)cc3)oc2n1 the results were DENV2 CPE rescue 46*, SIRT5 inh -3, S100A4 MyoIIA -6, CaV13 ICDI inh -5 and MLL AF4-AF9 inh 1.
c1ccc(-c2cn3nc4c(nc3n2)CCCC4)cc1 was read as CaV13 ICDI inh 34*.
For CO[C@@H]1CN(C)C(=O)c2cc(NS(=O)(=O)CC(F)(F)F)ccc2OC[C@H](C)N(CCC(F)(F)F)C[C@@H]1C the results were DENV2 CPE rescue 2, SIRT5 inh -8, S100A4 MyoIIA 3 and MLL AF4-AF9 inh -2.
`O=C(C1CCOCC1)N1CC[C@@H]2[C@H]1c1cc(-c3cccc(F)c3)ccc1N[C@@H]2CO` gave DENV2 CPE rescue 88*, SIRT5 inh -2, S100A4 MyoIIA 13 and MLL AF4-AF9 inh -4.
Screening Cc1cccc(N(C(=O)Cn2nnc3ccccc32)C(C(=O)NC(C)(C)C)c2ccsc2)c1 (configuration not stated) returned DENV2 CPE rescue 24*, SIRT5 inh 8, S100A4 MyoIIA -4, CaV13 ICDI inh -8 and MLL AF4-AF9 inh 4.
CO[C@@H]1CN(C)C(=O)c2ccc(NS(C)(=O)=O)cc2OC[C@H](C)N(C(=O)C2CC2)C[C@@H]1C was read as SIRT5 inh 0, S100A4 MyoIIA 0 and MLL AF4-AF9 inh -1.
Screening O=C(C[C@H]1CC[C@H](NC(=O)c2ccccn2)[C@H](CO)O1)NCc1cc(F)cc(F)c1 returned DENV2 CPE rescue -12, SIRT5 inh 2, S100A4 MyoIIA -1 and MLL AF4-AF9 inh -1.
`CCN1[C@H](C(=O)N(C)C)[C@@H](CO)[C@@H]2Cn3c(ccc(-c4ccc(F)cc4)c3=O)[C@@H]21` gave DENV2 CPE rescue 7, SIRT5 inh -3, S100A4 MyoIIA 9 and MLL AF4-AF9 inh 0.
For Cc1c(/C=N/Nc2nc3ccccc3[nH]2)c2ccccc2n1C the results were DENV2 CPE rescue -11, SIRT5 inh -3, S100A4 MyoIIA 6, CaV13 ICDI inh inconclusive and MLL AF4-AF9 inh 25*.
Screening COc1ccc(NC(=O)N(C)C[C@H]2Oc3ccc(NC(=O)Cn4cnnn4)cc3CC(=O)N([C@@H](C)CO)C[C@@H]2C)cc1 returned DENV2 CPE rescue 56*, SIRT5 inh 1, S100A4 MyoIIA 2 and MLL AF4-AF9 inh -2.
C[C@H](CO)N1C[C@H](C)[C@H](CN(C)Cc2ccc(Cl)c(Cl)c2)Oc2c(NC(=O)CCCCCC(=O)Nc3ccccc3N)cccc2C1=O was read as DENV2 CPE rescue 1, SIRT5 inh 10, S100A4 MyoIIA 0 and MLL AF4-AF9 inh -3.
CN(C(=O)CC1C(=O)NCCN1Cc1ccccc1C(F)(F)F)C1CCOCC1 (configuration not stated) was read as DENV2 CPE rescue 7, SIRT5 inh 32*, S100A4 MyoIIA -6, CaV13 ICDI inh -2 and MLL AF4-AF9 inh 0.
O=C(C[C@H]1C=C[C@@H](NC(=O)C2CCC2)[C@@H](CO)O1)NCc1ccncc1 was read as DENV2 CPE rescue 3, SIRT5 inh -2, S100A4 MyoIIA -1 and MLL AF4-AF9 inh -2.
CCN(c1ccccc1)c1cc(C)nc2nc(C)nn12 was read as DENV2 CPE rescue -2, SIRT5 inh 2, S100A4 MyoIIA -2, CaV13 ICDI inh -2 and MLL AF4-AF9 inh -3.
CS(=O)(=O)N1[C@H](C#N)[C@@H](c2ccc(C#CC3CC3)cc2)[C@H]1CO was read as DENV2 CPE rescue -4, SIRT5 inh 3, S100A4 MyoIIA 0 and MLL AF4-AF9 inh 0.
